Laboratory results taken from ChEMBL document CHEMBL2331349, “Discovery of olmesartan hexetil: a new potential prodrug of olmesartan” (Bioorg Med Chem Lett, 2013).

Key:
Rattus norvegicus [1] = test: Tmax in Sprague-Dawley rat assessed as olmesartan at 20 mg/kg, po; assay type: ADME, organism-based; set-up: dose 20 mg/kg, route oral; settings: in vivo
Procedure, shortened: (§1)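 Male Sprague-Dawley rats (n = 4) dosed orally by feeding tube, 20 mg/kg as olmesartan. Carotid artery blood drawn at 0, 0.5, 1, 2, 3, 4, 6, 8, 10 h; plasma stored until analysis. Olmesartan measured by modified LC–MS/MS. Non-compartmental analysis; AUClast by trapezoidal rule; Tmax given as median (range), others mean ± SD.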

Rattus norvegicus [2] = test: Cmax in Sprague-Dawley rat assessed as olmesartan at 20 mg/kg, po; assay type: ADME, organism-based; set-up: dose 20 mg/kg, route oral; settings: in vivo; procedure, shortened: as §1
[3] = Half life in simulated gastric juice at 1 uM; assay type: physicochemical
Procedure, shortened: (§2)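 Substrate added from acetonitrile stock to rat plasma or simulated gastric juice, 1 µM final, 37 °C. Samples at 0, 15, 30, 60, 120 min quenched with twofold cold acetonitrile containing internal standard, centrifuged, supernatant analysed by LC–MS/MS. Half-life reported as mean of duplicate experiments.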

Rattus norvegicus [4] = test: AUClast in Sprague-Dawley rat assessed as olmesartan at 20 mg/kg, po; assay type: ADME, organism-based, Plasma; set-up: time 0 - last, dose 20 mg/kg, route oral; settings: in vivo; procedure, shortened: as §1
[5] = Half life in rat liver microsomes at 1 uM; assay type: ADME, Microsome
Procedure, shortened: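 Incubation with rat liver microsomes, 0.5 mg/mL total protein, 1.2 mM NADPH, 100 mM phosphate buffer pH 7.4. Substrate added from acetonitrile stock to 1 µM final, 37 °C. Samples at 0, 15, 30, 60, 120 min quenched with twofold cold acetonitrile containing internal standard, centrifuged, supernatant by LC–MS/MS. Mean of duplicate experiments.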

[6] = Half life in rat plasma at 1 uM; assay type: ADME, cell-free; procedure, shortened: as §2

| Compound | Tmax (Rattus norvegicus [1]) | Cmax (Rattus norvegicus [2]) | half-life at 1 µM [3] | AUClast (Rattus norvegicus [4]) | half-life at 1 µM [5] | half-life at 1 µM [6] |
| --- | --- | --- | --- | --- | --- | --- |
| CCCc1nc(C(C)(C)O)c(C(=O)OCc2oc(=O)oc2C)n1Cc1ccc(-c2ccccc2-c2nnn[nH]2)cc1 [OLMESARTAN MEDOXOMIL] | 60 min | 153.6 ng/mL | > 1000 min | 501.9 ng·h/mL | – | – |
| CCCc1nc(C(C)(C)O)c(C(=O)OC(C)OC(=O)OC2CCCCC2)n1Cc1ccc(-c2ccccc2-c2nnn[nH]2)cc1 (stereo not given) [OLMESARTAN HEXETIL] | 54 min | 1374.7 ng/mL | 390 min | 3013.8 ng·h/mL | 2.77 min | 1.54 min |
